Reference: ChEMBL document CHEMBL1145212, “Fluorinated diaryl sulfides as serotonin transporter ligands: synthesis, structure-activity relationship study, and in vivo evaluation of fluorine-18-labeled compounds as PET imaging agents” (J Med Chem, 2005)

What was measured:
Type in all cases: cell-based
[1] = molecular target: Sodium-dependent dopamine transporter (Homo sapiens, UniProt Q01959); test: In vitro displacement of [3H]GBR-12935 from human dopamine transporter expressed in HEK293 cells
Outline: (§1)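 Competitive binding using cloned human transporters expressed in HEK-293 cells. NET was labelled with [³H]nisoxetine and DAT with [³H]GBR12935, following a previously published procedure.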

[2] = molecular target: Sodium-dependent noradrenaline transporter (Homo sapiens, UniProt P23975); test: In vitro displacement of [3H]nisoxetine from human norepinephrine transporter expressed in HEK293 cells; outline: as §1
Sodium-dependent noradrenaline transporter, sequence (P23975 whole entry): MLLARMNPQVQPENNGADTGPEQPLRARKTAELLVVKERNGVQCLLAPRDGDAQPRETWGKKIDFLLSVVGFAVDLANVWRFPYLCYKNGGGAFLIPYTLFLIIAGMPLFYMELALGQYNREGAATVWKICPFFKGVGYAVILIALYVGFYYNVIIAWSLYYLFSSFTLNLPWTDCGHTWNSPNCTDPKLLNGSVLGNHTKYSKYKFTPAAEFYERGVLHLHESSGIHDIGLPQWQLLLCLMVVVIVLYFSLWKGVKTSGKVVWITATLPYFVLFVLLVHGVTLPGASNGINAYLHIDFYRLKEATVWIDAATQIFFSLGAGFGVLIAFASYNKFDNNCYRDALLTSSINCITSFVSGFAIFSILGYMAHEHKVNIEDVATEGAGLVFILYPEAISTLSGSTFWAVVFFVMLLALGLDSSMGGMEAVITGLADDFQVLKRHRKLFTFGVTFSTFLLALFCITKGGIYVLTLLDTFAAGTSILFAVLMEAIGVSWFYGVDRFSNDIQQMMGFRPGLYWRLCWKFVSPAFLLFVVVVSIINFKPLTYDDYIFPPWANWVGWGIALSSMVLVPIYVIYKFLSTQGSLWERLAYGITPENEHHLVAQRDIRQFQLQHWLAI

[3] = molecular target: Sodium-dependent serotonin transporter (Homo sapiens, UniProt P31645); test: In vitro displacement of [3H]paroxetine from human serotonin transporter expressed in HEK293 cells
Sodium-dependent serotonin transporter, sequence (P31645 whole entry): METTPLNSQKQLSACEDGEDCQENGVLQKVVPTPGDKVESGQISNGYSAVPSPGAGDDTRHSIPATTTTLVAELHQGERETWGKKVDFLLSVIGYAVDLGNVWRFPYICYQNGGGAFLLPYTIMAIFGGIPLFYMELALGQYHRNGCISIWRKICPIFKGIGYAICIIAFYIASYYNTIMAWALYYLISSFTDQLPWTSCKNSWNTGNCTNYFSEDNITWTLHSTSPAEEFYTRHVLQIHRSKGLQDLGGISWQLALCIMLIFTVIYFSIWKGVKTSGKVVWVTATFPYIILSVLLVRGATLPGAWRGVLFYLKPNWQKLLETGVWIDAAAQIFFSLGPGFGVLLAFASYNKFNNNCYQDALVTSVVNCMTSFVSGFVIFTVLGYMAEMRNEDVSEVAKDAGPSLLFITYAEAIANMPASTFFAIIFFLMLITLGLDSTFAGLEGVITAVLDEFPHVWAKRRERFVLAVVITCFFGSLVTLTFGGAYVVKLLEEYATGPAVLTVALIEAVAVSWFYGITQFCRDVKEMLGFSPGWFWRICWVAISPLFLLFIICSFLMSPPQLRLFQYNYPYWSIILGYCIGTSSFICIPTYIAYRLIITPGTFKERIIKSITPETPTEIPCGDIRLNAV

Sodium-dependent dopamine transporter, sequence (Q01959 whole entry): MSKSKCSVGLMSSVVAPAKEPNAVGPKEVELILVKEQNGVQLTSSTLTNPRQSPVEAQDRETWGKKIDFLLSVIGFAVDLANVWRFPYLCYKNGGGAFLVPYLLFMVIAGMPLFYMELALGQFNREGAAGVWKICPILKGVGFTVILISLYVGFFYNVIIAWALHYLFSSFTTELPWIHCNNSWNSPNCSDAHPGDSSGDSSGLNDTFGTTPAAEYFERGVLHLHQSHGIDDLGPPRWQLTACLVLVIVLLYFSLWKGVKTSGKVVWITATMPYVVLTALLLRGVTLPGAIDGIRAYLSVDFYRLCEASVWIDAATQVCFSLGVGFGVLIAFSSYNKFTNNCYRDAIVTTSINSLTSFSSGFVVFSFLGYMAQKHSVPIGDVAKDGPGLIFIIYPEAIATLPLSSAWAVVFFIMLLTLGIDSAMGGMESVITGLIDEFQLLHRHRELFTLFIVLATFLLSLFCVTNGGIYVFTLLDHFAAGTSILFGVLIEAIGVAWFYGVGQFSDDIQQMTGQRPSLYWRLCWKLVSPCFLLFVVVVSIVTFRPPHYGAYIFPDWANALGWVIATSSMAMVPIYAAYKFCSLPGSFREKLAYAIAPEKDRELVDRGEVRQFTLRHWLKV

## CN(C)Cc1ccccc1Sc1ccc(CO)cc1N
[1]
  Ki: 3610 nM
[2]
  Ki: 787 nM
[3]
  Ki: 0.8 nM
